Test results: paper PMC10412738 (Cell reports, 2023)

Assays:
Y79 cells [1] = test: Cell proliferation; type: cell-based; conditions: for growth arrest following SFRP2 silencing, Wnt inhibitors: 1 μM, SFRP2 siRNA
Procedure, shortened: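 SFRP2 or control siRNA transfected with Lipofectamine RNAiMAX, then cells given recombinant human SFRP2 at 250 ng/mL or left untreated. Proliferation tracked by IncuCyte live-cell imaging. RB383 were grown in IMDM with 10% FBS, 10 μg/mL insulin and 55 μM β-mercaptoethanol; Y79 in RPMI-1640 with 10% FBS.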

[2] = tested on: phosphorylated CREB (phospho-serine 133) in RB383 cells; test: Phosphorylated CREB by immunoblotting, RB383; type: cell-based; conditions: for phosphorylated CREB induction: RB383 cells, 1 μg/mL, immunoblotting
NOS2 RNA in RB383 cells = test: NOS2 RNA by qRT-PCR, RB383; type: cell-based; conditions: n = 3; for NOS2 RNA induction following SFRP2 silencing: 12 h; for NOS2 RNA induction: RB383 cells, 1 μg/mL, qRT-PCR
[3] = tested on: NO production in RB383 cells; test: NO production, nitrate/nitrite colorimetric assay, RB383; type: cell-based; conditions: n = 3; for NO production following SFRP2 silencing: CM, 12 h; for NO production: RB383 cells, 1 μg/mL, NO in the CM
Procedure, shortened: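 Test peptides (12-mer SFRP2 binders from phage display) added to RB383 at 1 μg/mL. At the indicated time points, NO in the conditioned medium was measured by nitrite/nitrate colorimetric assay; n = 3.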

RB383 cells = test: Cell proliferation; type: cell-based; conditions: for inhibition of proliferation: RB383 cells, 1 μg/mL, IncuCyte
retinoblastoma cells = test: Rescue of growth inhibition following SFRP2 silencing; type: cell-based; conditions: SFRP2 siRNA
Procedure, shortened: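 Retinoblastoma cell lines transfected with SFRP2 or control siRNA (RNAiMAX), then exposed to 5 μM NS-2028 (sGC inhibitor) or 2.5 μM KT5823 (PKG inhibitor), or left untreated. Proliferation measured by IncuCyte live-cell imaging.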

p21 in RB383 cells = test: p21 induction following SFRP2 silencing, immunoblotting, RB383; type: cell-based; conditions: 1 μM carboxy-PTIO, 5 μM NS-2028, or 2.5 μM KT5823
Procedure, shortened: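 In RB383 cells transfected with SFRP2 or control siRNA, treatment was none, 1 μM carboxy-PTIO, 5 μM NS-2028 or 2.5 μM KT5823. p21 protein was then assessed by SDS-PAGE immunoblotting of whole-cell lysate.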

[4] = tested on: NO production in Y79 cells; test: NO production, nitrate/nitrite colorimetric assay, Y79; type: cell-based; conditions: 2 μM, CM and cell lysate, n = 3
Procedure, shortened: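 Y79 retinoblastoma cells were exposed to a small-molecule SFRP inhibitor at 2 μM. At the indicated times, NO production was measured in conditioned medium and in cell lysate by nitrite/nitrate colorimetric assay. n = 3; data given as mean ± SEM.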

SFRP1 = conditions: cited from earlier work
[5] = tested on: SFRP2 RNA in retinoblastoma cells; test: SFRP2 RNA silencing in retinoblastoma; type: cell-based; conditions: n = 3
[6] = tested on: ARPE-19 retinal pigment epithelial cells; test: Cell proliferation; type: cell-based, human; conditions: 1 μg/mL, IncuCyte
[7] = target: Recombinant human CXADR protein (3336-CX-050, R&D Systems) (human) (UniProt P78310); test: MST
recombinant CXADR = test: Microscale thermophoresis of SFRP2-CXADR interaction; type: binding, human; conditions: read-out: KD of SFRP2-CXADR interaction, labeled CXADR, PBS/0.005% Tween 20, 30-min incubation at room temperature, Monolith NT.115
Procedure, shortened: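 Recombinant human CXADR was fluorescently labelled with the RED-NHS second-generation dye kit. It was mixed with recombinant human SFRP2, incubated, and loaded into capillary chips. KD was derived from microscale thermophoresis affinity analysis.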

[8] = tested on: NO production in CXADR-overexpressing Y79 cells; test: NO production in CXADR-overexpressing Y79 cells; type: cell-based; conditions: 250 ng/mL recombinant SFRP2, n = 3
[9] = tested on: CXADR-overexpressing Y79 cells; test: Cell proliferation of CXADR-overexpressing Y79 cells; type: cell-based; conditions: 250 ng/mL recombinant SFRP2
Procedure, shortened: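 Y79 cells were infected with pCDH1-puro lentivirus (made in 293T) carrying CXADR cDNA or empty vector, then selected in 5 μg/mL puromycin for 48 h. Expression was checked by anti-CXADR immunoblot. Cells were treated with recombinant SFRP2 at 250 ng/mL or left untreated, and proliferation was monitored by IncuCyte.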

CXADR = test: Co-immunoprecipitation of SFRP2 with endogenous CXADR in 293T cells; type: binding; conditions: C-terminally FLAG-tagged SFRP2, 293T cells
Procedure, shortened: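 FLAG-tagged constructs (C-terminally FLAG-tagged SFRP2 in pcDNA3) were transfected by calcium phosphate co-precipitation into 293T cells grown in DMEM with 10% fetal bovine serum. Anti-FLAG immunoprecipitation was followed by SDS-PAGE and anti-CXADR immunoblotting for endogenous CXADR.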

Y79 cells [10] = test: Ligand-binding assay of SFRP2-FLAG to Y79 cells; conditions: anti-FLAG immunoblotting after washing
Procedure, shortened: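 C-terminally FLAG-tagged SFRP2 was secreted from transfected 293T cells. It was incubated with Y79 cells previously transfected (Lipofectamine RNAiMAX) with CXADR siRNA or control siRNA. Cells were washed to remove unbound protein and lysed. Whole-cell lysate went to SDS-PAGE and anti-FLAG immunoblotting. CXADR knockdown was confirmed by immunoblotting.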

Question: With `CC(=O)N[C@@H](C(=O)O)C(C)(C)SN=O` (racemic) [SNAP] as the molecule, how does the “retinoblastoma growth, NO donor” value (Y79 cells [1]; concentrations in figure, IncuCyte) read?
Answer: inhibited retinoblastoma growth in a dose-dependent manner

Question: Which “CREB phosphorylation following SFRP2 silencing” value ([2]; RB383, 5 μM H89, SFRP2 siRNA, 48 h) does the source give for `O=S(=O)(NCCNC/C=C/c1ccc(Br)cc1)c1cccc2cnccc12` [H89] here?
Answer: abolished CREB phosphorylation

Question: What about the “NOS2 RNA induction following SFRP2 silencing” value (NOS2 RNA in RB383 cells; RB383, 5 μM H89, SFRP2 siRNA) of the same molecule?
Answer: abolished

Question: What about the “NO production following SFRP2 silencing” value ([3]; RB383, 5 μM H89, SFRP2 siRNA) of the same molecule?
Answer: abolished

Question: What about the “growth inhibition following SFRP2 silencing” value (RB383 cells; RB383, 5 μM H89, SFRP2 siRNA) of the same molecule?
Answer: abolished

Question: With `O=C(CSc1nc2c(c(=O)n1-c1ccccc1)SCC2)Nc1ccc(-c2ccccc2)cn1` [IWP-L6] as the molecule, how does the “growth arrest following SFRP2 silencing, Wnt inhibitors” value (Y79 cells [1]) read?
Answer: did not rescue the growth arrest of retinoblastoma cells following SFRP2 silencing

Question: What does the source list for `COC(=O)[C@@]1(OC)C[C@H]2O[C@]1(C)n1c3ccccc3c3c4c(c5c6ccccc6n2c5c31)C(=O)N(C)C4` [KT5823]?
Answer: growth inhibition following SFRP2 silencing (rescue), PKG inhibitor (retinoblastoma cells; 2.5 μM): abolished; p21 induction following SFRP2 silencing (p21 in RB383 cells): abolished

Question: For `[H]/N=C(/NC)NCCC[C@H](N)C(=O)O` [L-NMMA], which “growth inhibition following SFRP2 silencing (rescue), pan-NOS inhibitor” value (retinoblastoma cells; concentrations in figure) is on record?
Answer: abolished growth inhibition following SFRP2 silencing

Question: With `Nc1ncc2c(n1)CC(c1ccco1)CC2=O` (stereo not drawn) [NKY80] as the molecule, how does the “NOS2 RNA induction following SFRP2 silencing” value (NOS2 RNA in RB383 cells; RB383, 1 μM NKY80, SFRP2 siRNA) read?
Answer: abolished NOS2 induction

Question: What about the “NO production following SFRP2 silencing” value ([3]; RB383, 1 μM NKY80, SFRP2 siRNA) of the same molecule?
Answer: abolished

Question: And the “growth inhibition following SFRP2 silencing” value (RB383 cells; RB383, 1 μM NKY80, SFRP2 siRNA)?
Answer: abolished

Question: For `O=c1onc2n1-c1cc(Br)ccc1OC2` [NS-2028], which “growth inhibition following SFRP2 silencing (rescue), sGC inhibitor” value (retinoblastoma cells; 5 μM) is on record?
Answer: abolished

Question: And the “p21 induction following SFRP2 silencing” value (p21 in RB383 cells)?
Answer: abolished

Question: Which NO generation [4] does the source give for `O=S(=O)(NC1CCNCC1)c1cc(S(=O)(=O)c2ccccc2)ccc1C(F)(F)F` [WAY-316606] here?
Answer: rapidly induces NO generation in retinoblastoma cells

Question: What about the inhibition of proliferation (Y79 cells [1]; dose range in figure, IncuCyte) of the same molecule?
Answer: efficiently inhibited retinoblastoma cell proliferation in a dose-dependent manner

Question: And the “inhibition of SFRP1” value (SFRP1)?
Answer: potent inhibitor of SFRP1

Question: For `Oc1nc(-c2ccc(C(F)(F)F)cc2)nc2c1CSCC2` [XAV939], which “growth arrest following SFRP2 silencing, Wnt inhibitors” value (Y79 cells [1]) is on record?
Answer: did not rescue the growth arrest of retinoblastoma cells following SFRP2 silencing

Question: For `CC1(C)N([O])C(c2ccc(C(=O)O)cc2)=[N+]([O-])C1(C)C` [carboxy-PTIO], which “growth inhibition following SFRP2 silencing (rescue), NO scavenger” value (retinoblastoma cells; 1 μM, all five retinoblastoma cell lines) is on record?
Answer: completely abolished SFRP2 silencing-induced growth inhibition in all five retinoblastoma cell lines

Question: And the “p21 induction following SFRP2 silencing” value (p21 in RB383 cells)?
Answer: abolished

Question: What about the “effect on SFRP2 silencing” value [5] of the same molecule?
Answer: did not affect SFRP2 silencing

Question: For HGWASLLNYSWY [peptide II], which “phosphorylated CREB induction” value [2] is on record?
Answer: rapidly induced phosphorylated CREB

Question: What about the “NOS2 RNA induction” value (NOS2 RNA in RB383 cells) of the same molecule?
Answer: rapidly induced

Question: What about the NO production [3] of the same molecule?
Answer: rapidly induced

Question: And the inhibition of proliferation (RB383 cells)?
Answer: strongly inhibited proliferation of retinoblastoma cells

Question: What about the inhibition of proliferation (Y79 cells [1]; 1 μg/mL, IncuCyte) of the same molecule?
Answer: strongly inhibited proliferation of retinoblastoma cells

Question: What about the “growth of ARPE-19 cells” value [6] of the same molecule?
Answer: do not inhibit the growth of retinal pigment epithelial cells

Question: With HNPFTFFGPMFY [peptide I] as the molecule, how does the “phosphorylated CREB induction” value [2] read?
Answer: rapidly induced phosphorylated CREB

Question: What about the “NOS2 RNA induction” value (NOS2 RNA in RB383 cells) of the same molecule?
Answer: rapidly induced

Question: What about the NO production [3] of the same molecule?
Answer: rapidly induced

Question: And the inhibition of proliferation (RB383 cells)?
Answer: strongly inhibited proliferation of retinoblastoma cells

Question: And the inhibition of proliferation (Y79 cells [1]; 1 μg/mL, IncuCyte)?
Answer: strongly inhibited proliferation of retinoblastoma cells

Question: What about the “growth of ARPE-19 cells” value [6] of the same molecule?
Answer: do not inhibit the growth of retinal pigment epithelial cells

B1: Recombinant human SFRP2 protein (6838-FR-025, R&D Systems) (ligand)
chain: LFLFGQPDFSYKRSNCKPIPANLQLCHGIEYQNMRLPNLLGHETMKEVLEQAGAWIPLVMKQCHPDTKKFLCSLFAPVCLDDLDETIQPCHSLCVQVKDRCAPVMSAFGFPWPDMLECDRFPQDNDLCIPLASSDHLLPATEEAPKVCEACKNKNDDDNDIMETLCKNDFALKIKVKEITYINRDTKIILETKSKTIYKLNGVSERDLKKSVLWLKDSLQCTCEEMNDINAPYLVMGQKQGGELVITSVKRWQKGQREFKRISRSIRKLQC
Question: Which Kd [7] does the source give for B1 here?
Answer: 11.9 nM

B2: recombinant SFRP2: Recombinant human SFRP2 protein (R&D Systems) (protein)
chain: B1 chain
modifications: left off: FLAG, C-terminal, kept
Question: Which results are given for B2?
Answer: Kd (recombinant CXADR): 11.9 nM; NO generation in CXADR-overexpressing cells [8]: rapidly abolished; proliferation of CXADR-overexpressing cells [9]: rescue of proliferation

B3: SFRP2-FLAG: C-terminally FLAG-tagged SFRP2 produced by transfection in 293T cells (protein)
chain: B1 chain
modifications: left off: FLAG, C-terminal, kept
Question: Which “co-immunoprecipitation with CXADR” value (CXADR) does the source give for B3 here?
Answer: specifically co-immunoprecipitated with CXADR

Question: What about the “SFRP2-FLAG binding to Y79 cells” value (Y79 cells [10]) of the same molecule?
Answer: bound to Y79 cells, and this binding was abolished by siRNA-mediated silencing of CXADR
